pIC50: −log10 of the molar value.
How the values were obtained:
[1] = Partition coefficient, log P of the compound; type: physicochemical; conditions: octanol/water
PC-3 = assay: Cytotoxicity against human PC3 cells assessed as cell growth after 48 hrs by sulforhodamine B assay; type: functional, cell-based; conditions: Homo sapiens, PC-3, 48 h
Outline: (§1)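 Log-phase cells seeded at 10^4/well and allowed to attach for 24 h at 37 °C, 5% CO2. Exposed for 48 h to 0.1–100 (1:10 serial dilutions), four replicate wells per condition. Fixed with cold 50% TCA for 1 h at 4 °C, stained with sulforhodamine B, dye dissolved in Tris, OD read at 540 nm. Blank-subtracted growth expressed relative to untreated cells (100%); IC50 reported.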

SW-620 = assay: Cytotoxicity against human SW620 cells assessed as cell growth after 48 hrs by sulforhodamine B assay; type: functional, cell-based; conditions: Homo sapiens, SW-620, 48 h; outline: as §1
DU-145 = assay: Cytotoxicity against human DU145 cells assessed as cell growth after 48 hrs by sulforhodamine B assay; type: functional, cell-based; conditions: Homo sapiens, DU-145, 48 h; outline: as §1

SMILES	logP [1]	pIC50 (PC-3)	pIC50 (SW-620)	pIC50 (DU-145)
Cc1ccccc1C1=NO[C@]2(C1)C(=O)O[C@@H]1[C@H]2CC[C@H](C)[C@]2(O)C=CC(=O)[C@@]12C	1.86	5.00	5.30	4.92
COc1ccccc1N1C[C@]12C(=O)O[C@@H]1[C@H]2CC[C@H](C)[C@]2(O)C=CC(=O)[C@@]12C	1.41	4.28	4.33	4.57
Cc1ccc(N2C[C@]23C(=O)O[C@@H]2[C@H]3CC[C@H](C)[C@]3(O)C=CC(=O)[C@@]23C)cc1	1.83	4.60	4.49	4.44
COc1ccc(C2=NO[C@]3(C2)C(=O)O[C@@H]2[C@H]3CC[C@H](C)[C@]3(O)C=CC(=O)[C@@]23C)cc1	1.47	4.46	4.39	4.70

— ChEMBL document CHEMBL1806428, “Design and synthesis of spiro derivatives of parthenin as novel anti-cancer agents” (Eur J Med Chem, 2011)
